Test results from PubChem BioAssay AID493239 (Broad Institute, 2011).
Values joined by “and” are separate entries in the source; they are usually repeats but may differ in a detail not shown here. Equal values may be shown once. Active and inactive are the calls of the source.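 The calls were made as follows: active = fitted curve crosses 40% activation at or below the top valid dose tested for that sample; inconclusive = flat fit between 30 and 70% activation, or poor fit; inactive = the rest, including activity in the opposite direction.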

What was measured:
[1] = test system: U2OS GFP-HIF1alpha nuclear intensity imaging; assay: activators of HIF1alpha nuclear translocation – imaging, U2OS, high content, dry powder, set 3, orthogonal assay for HIF pathway activator project, dose response (AID 493239)
How it was run: (§1)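 Material: human osteosarcoma U2OS cells expressing GFP-HIF1alpha fusion; amount: 2,000 cells/well; compound: 8 concentrations, 3-fold steps; incubation: cells plated one day before dosing, compound exposure 24 h at 37 °C; measured by: 10X fluorescence microscopy, fixed cells, DAPI nuclear stain; control set: Desferrioxamine as positive control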

[2] = as above; details: U2OS GFP-HIF1alpha nuclear intensity imaging; at 38 µM (top of the series)
How it was run: as §1

c1ccc(-c2nnc(-c3ccccn3)nc2NCCc2ccccn2)cc1
AC40 [1]: 4.57 µM

c1ccc(-c2cccc(CNc3nc(-c4ccccn4)nnc3-c3ccccc3)c2)cc1
AC40 [1]: 0.407 µM

O=C(Nc1ccc2ccccc2n1)c1cc(-c2ccccc2)on1
activation [2]: 0.342% (inactive)

O=C(NCCN1CCOCC1)c1cc(-c2ccccc2)on1
activation [2]: 248% (inactive)

c1ccc(-c2nnc(-c3ccccn3)nc2Nc2cnc3ccccc3n2)cc1
AC40 [1]: 3.16 µM

O=C(Nc1ncc(-c2ccccc2)o1)c1cc(-c2ccccc2)on1
activation [2]: 4.26% (inactive)

C[C@@H](Nc1nc(-c2ccccn2)nnc1-c1ccccc1)C1CCCCC1
AC40 [1]: 0.515 µM

Cc1ccccc1CNc1nc(-c2ccccn2)nnc1-c1ccccc1
AC40 [1]: 1.14 µM

Oc1ccc(CNC2Cc3ccccc3C2)c2cccnc12
AC40 [1]: 4.22 µM

O=C(NCCCn1ccnc1)c1cc(-c2ccccc2)on1
AC40 [1]: 5.74 µM

Cn1c(-c2ccccc2)cnc1NC(=O)c1cc(-c2ccccc2)on1
AC40 [1]: > 38 µM (inactive)

Cc1ccc(NC(=O)c2cc(-c3ccccc3)on2)cn1
AC40 [1]: > 38 µM (inactive)

CN1CCN(C(=O)c2cc(-c3ccccc3)on2)CC1
activation [2]: -3.79% (inactive)

CN(C)c1nc(-c2ccccn2)nnc1-c1ccccc1
AC40 [1]: 11.6 µM

O=C(c1cc(-c2ccccc2)on1)N1CCC(N2CCOCC2)CC1
activation [2]: -3.94% (inactive)

O=C(NCCCCO)c1cc(-c2ccccc2)on1
AC40 [1]: 2.08 µM

Cc1ccc(CNc2nc(-c3ccccn3)nnc2-c2ccccc2)cc1
AC40 [1]: 1.24 µM

O=C(Nc1cnc2ccccc2c1)c1cc(-c2ccccc2)on1
activation [2]: 8.34% (inactive)

c1ccc(-c2nnc(-c3ccccn3)nc2NCC2CCCCC2)cc1
AC40 [1]: 1.13 µM

COc1ccc(CNc2nc(-c3ccccn3)nnc2-c2ccccc2)cc1
AC40 [1]: 1.15 µM

Clc1cccc(CNc2nc(-c3ccccn3)nnc2-c2ccccc2)c1
AC40 [1]: 0.651 µM

COc1ccccc1N1CCN(Cc2ccc(O)c3ncccc23)CC1
activation [2]: 219% (inactive)

CN(C)CCNC(=O)c1cc(-c2ccccc2)on1
AC40 [1]: > 38 µM (inactive)

c1ccc(-c2nnc(-c3ccccn3)nc2N2CCC(C3CCCCC3)C2)cc1 (configuration not stated)
AC40 [1]: 0.24 µM

CC(Nc1nc(-c2ccccn2)nnc1-c1ccccc1)c1ccccc1 (configuration not stated)
AC40 [1]: 1.48 µM

CC1CN(Cc2ccc(O)c3ncccc23)CC(C)O1 (configuration not stated)
AC40 [1]: 18.6 µM

Cc1cccc(CNC(=O)c2cc(-c3ccccc3)on2)c1
activation [2]: 12.7% (inactive)

O=C(NCCCN1CCOCC1)c1cc(-c2ccccc2)on1
AC40 [1]: 14.8 µM

c1ccc(-c2nnc(Nc3nc(-c4ccccn4)nnc3-c3ccccc3)s2)cc1
AC40 [1]: 7.75 µM

c1ccc(-c2nnc(-c3ccccn3)nc2NCCN2CCOCC2)cc1
AC40 [1]: 7.2 µM

CN1CCN(c2nc(-c3ccccn3)nnc2-c2ccccc2)CC1
AC40 [1]: 8.8 µM

O=C(c1cc(-c2ccccc2)on1)N1CCC(N2CCCC2)CC1
activation [2]: 5.78% (inactive)

O=C(NCCCO)c1cc(-c2ccccc2)on1
AC40 [1]: 5.32 µM

c1ccc(-c2nnc(-c3ccccn3)nc2NCc2cccnc2)cc1
AC40 [1]: 3.21 µM

Cc1ccccc1CNC(=O)c1cc(-c2ccccc2)on1
activation [2]: 6.92% (inactive)

Cc1ccc(CNC(=O)c2cc(-c3ccccc3)on2)cc1
activation [2]: 0.663% (inactive)

C=CCNc1nc(-c2ccccn2)nnc1-c1ccccc1
AC40 [1]: 5.24 µM

Oc1ccc(CN2CCc3ccccc3C2)c2cccnc12
AC40 [1]: 3.58 µM and 20.4 µM

Cc1ccc(CNc2nc(-c3ccccn3)nnc2-c2ccccc2)cc1C
AC40 [1]: 0.779 µM

N#CC1(c2ccccc2)CCN(Cc2ccc(O)c3ncccc23)CC1
AC40 [1]: > 38 µM (inactive)

COc1cccc(CNc2nc(-c3ccccn3)nnc2-c2ccccc2)c1
AC40 [1]: 1.08 µM

Cn1c(NC(=O)c2cc(-c3ccccc3)on2)nc2ccccc21
activation [2]: -0.603% (inactive)

O=C(c1cc(-c2ccccc2)on1)N1CCC(CO)CC1
activation [2]: 8.11% (inactive)

c1ccc(-c2csc(Nc3nc(-c4ccccn4)nnc3-c3ccccc3)n2)cc1
AC40 [1]: 0.88 µM

c1ccc(-c2ccc(CNc3nc(-c4ccccn4)nnc3-c3ccccc3)cc2)cc1
AC40 [1]: 0.487 µM

O=C(Nc1nnc(-c2ccccc2)s1)c1cc(-c2ccccc2)on1
activation [2]: -0.414% (inactive)

c1ccc(-c2nnc(-c3ccccn3)nc2N2CCC(N3CCOCC3)CC2)cc1
AC40 [1]: 3.85 µM

O=C(c1cc(-c2ccccc2)on1)N1CCN(c2ccncc2)CC1
activation [2]: 14% (inactive)

c1ccc(-c2nnc(-c3ccccn3)nc2N2CCC(c3ccccc3)C2)cc1 (configuration not stated)
AC40 [1]: 0.353 µM

c1ccc(-c2cnc(Nc3nc(-c4ccccn4)nnc3-c3ccccc3)s2)cc1
AC40 [1]: 9.91 µM

C[C@H](Nc1nc(-c2ccccn2)nnc1-c1ccccc1)C1CCCCC1
AC40 [1]: 0.866 µM

c1ccc(-c2nnc(-c3ccccn3)nc2NCC2CC2)cc1
AC40 [1]: 3.09 µM

O=C(NCc1ccccc1)c1cc(-c2ccccc2)on1
activation [2]: -3.06% (inactive)

Oc1ccc(CN2CCC(Cc3ccccc3)CC2)c2cccnc12
activation [2]: 592% (inactive)

O=C(Nc1nc(-c2ccccc2)cs1)c1cc(-c2ccccc2)on1
activation [2]: 0.096% (inactive)

OCCCNc1nc(-c2ccccn2)nnc1-c1ccccc1
AC40 [1]: 12.1 µM

O=C(NC1CCc2ccccc2C1)c1cc(-c2ccccc2)on1 (configuration not stated)
AC40 [1]: > 38 µM (inactive)

c1ccc(-c2nnc(-c3ccccn3)nc2NCCCN2CCOCC2)cc1
AC40 [1]: 5.94 µM

CC(C)(C)CCNc1nc(-c2ccccn2)nnc1-c1ccccc1
AC40 [1]: 0.77 µM and 0.585 µM

O=C(NC1Cc2ccccc2C1)c1cc(-c2ccccc2)on1
activation [2]: 7.61% (inactive)

c1ccc(-c2nnc(-c3ccccn3)nc2Nc2nc3ccccc3s2)cc1
AC40 [1]: 1.26 µM

CC(C)(C)c1ccc(CNc2nc(-c3ccccn3)nnc2-c2ccccc2)cc1
AC40 [1]: 0.169 µM

O=C(c1cc(-c2ccccc2)on1)N1CCc2cccnc21
activation [2]: 0.25% (inactive)

OCC1CCN(c2nc(-c3ccccn3)nnc2-c2ccccc2)CC1
AC40 [1]: 13.6 µM

CCCCNC(=O)c1cc(-c2ccccc2)on1
AC40 [1]: 5.94 µM

Cc1cccc(NC(=O)c2cc(-c3ccccc3)on2)n1
activation [2]: 7.71% (inactive)

c1ccc(CCNc2nc(-c3ccccn3)nnc2-c2ccccc2)cc1
AC40 [1]: 5.72 µM

O=C(NCC1CCCCC1)c1cc(-c2ccccc2)on1
AC40 [1]: > 38 µM (inactive)

c1ccc(-c2nnc(-c3ccccn3)nc2NCC2CCOCC2)cc1
AC40 [1]: 6.43 µM

Cc1cccc(CNc2nc(-c3ccccn3)nnc2-c2ccccc2)c1
AC40 [1]: 1.83 µM

O=C(Nc1cn2ccccc2n1)c1cc(-c2ccccc2)on1
AC40 [1]: 3.04 µM

CC(C)(C)OC(=O)N1CCN(Cc2ccc(O)c3ncccc23)CC1
AC40 [1]: > 38 µM (inactive)

c1ccc(-c2nnc(-c3ccccn3)nc2N2CCN(c3ccncc3)CC2)cc1
AC40 [1]: 5.44 µM

C[C@@H](Nc1nc(-c2ccccn2)nnc1-c1ccccc1)c1ccccc1
AC40 [1]: 1.87 µM

c1ccc(CNc2nc(-c3ccccn3)nnc2-c2ccccc2)cc1
AC40 [1]: 2.07 µM

CC(C)(C)CCNC(=O)c1cc(-c2ccccc2)on1
AC40 [1]: 18 µM

O=C(Nc1nc2ccccc2s1)c1cc(-c2ccccc2)on1
AC40 [1]: 20.1 µM

O=C(NCCN1CCCCC1)c1cc(-c2ccccc2)on1
AC40 [1]: > 38 µM (inactive)

Cc1cccc(Nc2nc(-c3ccccn3)nnc2-c2ccccc2)n1
AC40 [1]: 2.98 µM

Oc1ccc(CN2CCC3CCCCC3C2)c2cccnc12 (configuration not stated)
AC40 [1]: 5.44 µM

Cc1ccc(Nc2nc(-c3ccccn3)nnc2-c2ccccc2)cn1
AC40 [1]: 9.48 µM

O=C(NCC1CC1)c1cc(-c2ccccc2)on1
AC40 [1]: 7.97 µM

O=C(Nc1ncc2ccccc2n1)c1cc(-c2ccccc2)on1
AC40 [1]: 32.3 µM

Oc1ccc(CNC2CCc3ccccc32)c2cccnc12 (configuration not stated)
AC40 [1]: 10.3 µM

c1ccc(-c2nnc(-c3ccccn3)nc2NCc2ccccn2)cc1
AC40 [1]: 6.35 µM

Cn1c(-c2ccccc2)cnc1Nc1nc(-c2ccccn2)nnc1-c1ccccc1
AC40 [1]: 8.34 µM

OCC1CCN(Cc2ccc(O)c3ncccc23)CC1
AC40 [1]: 4.02 µM
